PLCb3 inh: blocks human PLC-beta3 enzyme activity; inhibition, % at 12.2 µM; Q01970; Purified PLC-beta3, fluorogenic substrate, fluorescence; AID 720704; 370,000 tested, 0.18% active; in the data active = inhibition above about 11%;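 also: 0% = median of compound wells on plate and 100% = full blocker control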
TbMetRS inhib: blocks T. brucei methionyl-tRNA synthetase activity; purified T. brucei MetRS, ATP depletion, Kinase-Glo luminescence; inhibition, % at 11.9 µM; 360,000 tested, 0.4% active; AID 624268;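 active = inhibition above a per-plate cutoff of the control wells' mean inhibition plus 3 SD, cut at about 5.5% in these data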;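 also: 0% = DMSO wells median and 100% = median of wells with control inhibitor compound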
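Material – parasite MetRS enzyme · Medium – HEPES-MgCl2-KCl buffer plus DTT, spermine, BSA, pyrophosphatase · Reagent – ATP, methionine and E. coli bulk tRNA substrates · Times – 15 min enzyme-compound preincubation, 2 h reaction, 10 min detection, 25 °C · Measured by – luminescence of leftover ATP · Evaluation – percent inhibition relative to median high and low control wells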
PLCg1 inh: inhibitors of human phospholipase C gamma1 | P19174 | purified PLC-gamma1, fluorogenic substrate, fluorescence | inhibition, % at 12.2 µM | 370,000 tested, 0.84% active
ADAM10 inh: ADAM10 inhibition, QFRET primary screen. O14672. recombinant ADAM10, EDANS/DABCYL FRET peptide cleavage, 3 h. inhibition, % at 7 µM. 370,000 tested, 0.62% active. AID 720582;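 active = inhibition above a per-campaign cutoff equal to the mean of compounds falling between control-based bounds plus 3 SD, cut at about 20% in these data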;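 also: 0% = DMSO wells while the 100% control is not disclosed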
Target sequence (O14672 214-748 limits assumed): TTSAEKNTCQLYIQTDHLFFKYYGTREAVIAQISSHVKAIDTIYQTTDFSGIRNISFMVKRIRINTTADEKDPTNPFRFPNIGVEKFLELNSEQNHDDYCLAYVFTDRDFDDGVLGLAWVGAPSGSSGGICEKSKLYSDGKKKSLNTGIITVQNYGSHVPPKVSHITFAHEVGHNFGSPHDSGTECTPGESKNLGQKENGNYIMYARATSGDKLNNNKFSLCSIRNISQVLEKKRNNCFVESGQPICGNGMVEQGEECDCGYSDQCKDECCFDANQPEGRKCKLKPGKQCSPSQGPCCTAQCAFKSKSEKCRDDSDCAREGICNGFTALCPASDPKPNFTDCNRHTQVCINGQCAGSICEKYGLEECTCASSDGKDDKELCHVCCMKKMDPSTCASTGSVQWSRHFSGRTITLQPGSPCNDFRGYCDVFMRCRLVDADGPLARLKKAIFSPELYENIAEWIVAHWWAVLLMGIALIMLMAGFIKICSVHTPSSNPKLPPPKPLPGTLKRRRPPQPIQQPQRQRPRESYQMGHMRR
ADAM17 inh: inhibits human ADAM17. P78536. inhibition, % at 6.95 µM. 370,000 tested, 0.83% active. recombinant ADAM17, EDANS/DABCYL FRET peptide cleavage;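 active = inhibition above the mean of compounds lying between control limits plus 3 SD, set per campaign, cut at about 8.5% in these data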;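 also: 0% = DMSO-only wells as the low control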
PLCg1 ctr: counter-screen for PLC-beta3 inhibitors: inhibitors of human PLC-gamma1; shares compounds with PLCg1 inh; purified PLC-gamma1, fluorogenic substrate, fluorescence; inhibition, % at 12.3 µM; 3,300 tested, 3.1% active
PLCb3 confirm: human PLC-beta3 inhibition, confirmation | purified PLC-beta3, fluorogenic substrate fluorescence | shares compounds with PLCg1 inh | 3,300 tested, 1% active | inhibition, % at 12.3 µM; in the data active = inhibition above about 11%
An asterisk follows results filed as active; nt = not tested or not shown. Shown are actives, neighbours in structure and some others; about 2.3% of the full set was active somewhere. Rule as the data show it, unless noted: active = inhibition above about 9.5%; inactive = the rest.

SMILES	PLCb3 inh	TbMetRS inhib	PLCg1 inh	ADAM10 inh	ADAM17 inh	PLCg1 ctr	PLCb3 confirm
C=CCc1cccc(/C=N/n2cnnc2)c1O	-32	-1	-25	-5	-6	nt	nt
NC1=NC[C@H](Cc2ccc(O)cc2)N1CCc1cc(C(F)(F)F)cc(C(F)(F)F)c1	-3	0	10*	8	-4	-8	-3
CN(c1ccccc1C(=O)Nc1cccc([N+](=O)[O-])c1)S(C)(=O)=O	2	0	9.9*	1	2	-6	-1
CCC(C)(c1nnnn1-c1c(C)cccc1C)N(N=O)c1ccccc1Cl (stereo unspecified)	8	-1	11*	1	5	7	-1
CC12CCC(C(=O)Nc3nccs3)(OC1=O)C2(C)C (stereo unspecified)	6	0	10*	8	0	-3	-3
COc1ccc(NC(=O)C2CCN(C(=O)c3cccs3)CC2)cc1	6	0	9.6*	-9	-1	-6	-5
O=C(CCCCC(=O)Nc1ccc(F)cc1)Nc1ccc(F)cc1	1	0	2	1	-4	nt	nt
CN(C)S(=O)(=O)c1cccc(NC(=O)c2ccc(Sc3nncn3C)c([N+](=O)[O-])c2)c1	-2	0	4	3	-1	nt	nt
CCOC(=O)N1CCN(C(=O)COc2ccccc2Cl)CC1	10	1	9.5*	5	3	1	3
Cc1ccccc1NS(=O)(=O)c1cc(C(=O)NCCSC2CCCCC2)ccc1C	3	1	4	18	6	nt	nt
CC(O)CNCCCOc1ccc(Cl)cc1C(C)(C)C (stereo unspecified)	1	0	12*	11	-3	-4	3
CCOP(=O)(OCC)C(Nc1cccc(C(F)(F)F)c1)c1ccc(Br)cc1 (stereo unspecified)	12*	nt	8	14	9	-8	-9
Cc1ccc(S(=O)(=O)N2CCOCC2)cc1NC(=O)COc1ccccc1Cc1ccccc1	2	0	4	7	7	nt	nt
O=[N+]([O-])c1ccc(C(=S)N2CCN(Cc3ccccc3)CC2)cc1	3	0	10*	3	0	0	2
O=C(NCCCN1CCCC1=O)Nc1ccccc1F	-6	0	11*	-10	-6	-5	0
COc1ccc(N2CCN(C(CNS(=O)(=O)c3ccccc3)c3ccccc3)CC2)cc1 (stereo unspecified)	-2	1	4	1	3	nt	nt
O=C(CN1CCN(c2ccccc2)CC1)NC(=O)NCc1ccco1	1	1	11*	5	3	-6	-4
O=C(c1cnc2c(c1)COc1ccc(Cl)cc1-2)c1ccccc1O	2	-2	12*	1	-1	-25	-24
COc1ccccc1C(=O)N1CCN(C(=O)[C@@H](Cc2ccccc2)NC(=O)[C@H]2O[C@@H](n3ccc(=O)[nH]c3=O)[C@H](O)[C@@H]2O)CC1	9	nt	9	1	4	nt	nt
Cc1c(-n2c(SCC(=O)O)nnc2-c2ccccc2Br)c(=O)n(-c2ccccc2)n1C	-2	0	1	-3	-3	nt	nt
O=C1CN(C(=O)c2ccccc2F)C(c2ccccc2)c2cc(Cl)ccc2N1 (stereo unspecified)	-5	-1	10*	18	1	-4	0
O=c1[nH]n2c(=O)c3c([nH]c2c1N=Nc1cccc(Cl)c1)CCC3	7	-1	10*	20	8	4	-1
COc1ccc(/C=N/NC(=O)CC(=O)NCc2cccnc2)cc1[N+](=O)[O-]	3	0	5	5	0	nt	nt
O=C(O)c1ccc(Cl)c(S(=O)(=O)Nc2cccc(C(=O)Nc3cccc(C(F)(F)F)c3)c2)c1	-4	0	-3	3	-3	nt	nt
Cc1cc(NS(=O)(=O)c2ccc(NC(=O)CSc3nnc(-c4ccncc4)n3Cc3ccco3)cc2)nc(C)n1	-12	nt	-4	-9	-5	nt	nt
SMILES	PLCb3 inh	TbMetRS inhib	PLCg1 inh	ADAM10 inh	ADAM17 inh	PLCg1 ctr	PLCb3 confirm
CCOC(=O)c1nncc(-c2ccccc2)n1	11*	0	4	-2	4	-6	-2
O=[N+]([O-])c1cccc2ccc(/C=C/c3cccc(Br)c3)nc12	11*	0	9	8	7	0	1
Cc1ccccc1NC(=O)N1CCCC(c2nc(-c3ccc(C(C)C)cc3)no2)C1 (stereo unspecified)	3	-1	10*	-3	5	-5	-2
C(=N\Nc1ncnc2nc[nH]c12)/c1cccs1	2	-1	4	-1	-1	nt	nt
CCN1C/C(=C\c2cccc([N+](=O)[O-])c2)C(=O)/C(=C/c2cccc([N+](=O)[O-])c2)C1	6	0	12*	10	2	1	0
Cc1ccc(NC(=O)c2ccc(F)cc2)cc1S(=O)(=O)N1CCCCCC1	8	1	8	6	4	nt	nt
CCOC(=O)C1CSCCS(=O)(=O)N1Cc1ccc(F)cc1 (stereo unspecified)	4	nt	3	5	2	nt	nt
CC(C)N(Cc1nc(-c2ccccc2)no1)C(=O)CN(C)S(=O)(=O)c1ccccc1	6	-2	9.6*	5	-3	8	0
CCOC(=O)N(C)C[C@H]1OCc2cnnn2CCCC(=O)N([C@H](C)CO)C[C@@H]1C	0	nt	-1	-7	-1	nt	nt
Cc1ccc(S(=O)(=O)Nc2ccc3c4c(cccc24)CC3)c(C)c1	0	-1	3	4	-1	nt	nt
Cc1cccc(NC(=S)N2CCC(N(C)CC3CCCO3)CC2)c1 (stereo unspecified)	0	0	9.7*	9	1	-2	1
NCCCC[C@@H](C(=O)N1CCNCC1)n1cc([C@@H](N)CO)nn1	12*	0	5	5	-1	-7	-4
COc1ccc(CCN(C)C(=O)CCNC(=O)c2ccc(Br)cc2)cc1OC	3	0	11*	5	-2	-3	1
CCCNC(=O)C1(C)CCCN(C(=O)CN2C(=O)c3ccccc3C2=O)C1 (stereo unspecified)	-6	0	10*	-12	-4	-3	1
Cc1ccc(NC(=S)Nc2cc(-c3ccccc3)[nH]n2)cc1Cl	3	2	2	16	4	nt	nt
Cc1nc2ccccn2c1C(=O)NCc1ccc2c(c1)OCO2	0	0	10*	1	1	-5	-2
